According to ChEMBL document CHEMBL2069207, “Polyhydroxylated steroidal glycosides from Paris polyphylla” (J Nat Prod, 2012):
Activity calls are given as the source filed them. No cut-off for these calls is given here.

These compounds were tested on CCRF-CEM (assay: Cytotoxicity against human CCRF-CEM cells by XTT assay).
Type: functional, cell-based
Summary of the method: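 CCRF-CEM human leukemia cells were exposed to 0.001 to 100 μM to build dose–response curves, read by XTT proliferation assay. IC50 was taken from the curves. Only agents giving at least 80% inhibition in a 100 μM screen were taken forward. An equivalent DMSO concentration was the negative control and viability reference, and doxorubicin was the positive control.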
Compound CC1=C(CC[C@@H](C)CO[C@@H]2O[C@H](CO)[C@@H](O)[C@H](O)[C@H]2O)O[C@H]2C[C@H]3[C@@H]4CC=C5C[C@@H](O[C@@H]6O[C@H](CO)[C@@H](O[C@@H]7O[C@@H](C)[C@H](O[C@@H]8O[C@@H](C)[C@H](O)[C@@H](O)[C@H]8O)[C@@H](O)[C@H]7O)[C@H](O)[C@H]6O[C@@H]6O[C@@H](C)[C@H](O)[C@@H](O)[C@H]6O)CC[C@]5(C)[C@H]4CC[C@]3(C)[C@@H]12 has an IC50 of 6520 nM.
With COc1cccc2c1C(=O)c1c(O)c3c(c(O)c1C2=O)C[C@@](O)(C(=O)CO)C[C@@H]3O[C@H]1C[C@H](N)[C@H](O)[C@H](C)O1 [DOXORUBICIN] the IC50 was 2140 nM.
For C[C@H](CC[C@@]1(O)O[C@H]2C[C@H]3[C@@H]4CC=C5C[C@@H](O[C@@H]6O[C@H](CO)[C@@H](O[C@@H]7O[C@@H](C)[C@H](O[C@@H]8O[C@@H](C)[C@H](O)[C@@H](O)[C@H]8O)[C@@H](O)[C@H]7O)[C@H](O)[C@H]6O[C@@H]6O[C@@H](C)[C@H](O)[C@@H](O)[C@H]6O)CC[C@]5(C)[C@H]4CC[C@]3(C)[C@H]2[C@@H]1C)CO[C@@H]1O[C@H](CO)[C@@H](O)[C@H](O)[C@H]1O [DICHOTOMIN], the IC50 was 590 nM.
For C[C@H](CC[C@@]1(O)O[C@H]2C[C@H]3[C@@H]4CC=C5C[C@@H](O[C@@H]6O[C@H](CO)[C@@H](O[C@@H]7O[C@@H](CO)[C@H](O)[C@H]7O)[C@H](O)[C@H]6O[C@@H]6O[C@@H](C)[C@H](O)[C@@H](O)[C@H]6O)CC[C@]5(C)[C@H]4CC[C@]3(C)[C@@]2(O)[C@@H]1C)CO[C@@H]1O[C@H](CO)[C@@H](O)[C@H](O)[C@H]1O [PARISYUNNANOSIDE A], the IC50 was 6680 nM.
For C[C@H](CCC1(O)OC2CC3C4CC=C5C[C@@H](O[C@@H]6O[C@H](CO)C(O[C@@H]7O[C@@H](CO)[C@H](O)[C@H]7O)[C@@H](O)[C@H]6O[C@@H]6O[C@@H](C)[C@H](O)[C@@H](O)[C@H]6O)CC[C@]5(C)C4CC[C@]3(C)C2[C@@H]1C)CO[C@@H]1O[C@H](CO)[C@@H](O)[C@H](O)[C@H]1O (some centres not stated) [PARISAPONIN I], the IC50 was 1230 nM.
C[C@H](CC[C@@]1(O)O[C@H]2C[C@H]3[C@@H]4CC=C5C[C@@H](O[C@@H]6O[C@H](CO)[C@@H](O)[C@H](O[C@@H]7O[C@H](CO)[C@@H](O)[C@H](O)[C@H]7O)[C@H]6O[C@@H]6O[C@@H](C)[C@H](O)[C@@H](O)[C@H]6O)CC[C@]5(C)[C@H]4CC[C@]3(C)[C@H]2[C@@H]1C)CO[C@@H]1O[C@H](CO)[C@@H](O)[C@H](O)[C@H]1O gave an IC50 of 1770 nM.

These compounds were tested on CCRF-CEM (assay: Cytotoxicity against human CCRF-CEM cells at 100 uM by XTT assay).
Type: functional, cell-based
Summary of the method: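 Human CCRF-CEM leukemia cells; single fixed concentration of 100 μM. Proliferation inhibition was read by XTT assay and expressed as inhibition rate. Viability was referenced to an equivalent DMSO concentration as negative control. Doxorubicin served as positive control.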
For CC1=CO[C@@]2(O[C@H]3C[C@H]4[C@@H]5CC=C6C[C@@H](O)C[C@@H](O[C@@H]7O[C@H](CO)[C@@H](O)[C@H](O[C@@H]8OC[C@@H](O)[C@H](O)[C@H]8O)[C@H]7O[C@@H]7O[C@@H](C)[C@H](O)[C@@H](O)[C@H]7O)[C@]6(C)[C@H]5CC[C@]4(C)[C@H]3[C@@H]2CO[C@@H]2O[C@H](CO)[C@H](O)[C@H](O)[C@H]2O)[C@@H](O)[C@H]1O[C@@H]1O[C@H](C)[C@H](O)[C@H](O)[C@H]1O, the Activity was “inactive”.
With C=C1CO[C@@]2(O[C@H]3C[C@H]4[C@@H]5CC=C6C[C@@H](O)C[C@@H](O[C@@H]7O[C@H](CO)[C@@H](O)[C@H](O[C@@H]8OC[C@@H](O)[C@H](O)[C@H]8O)[C@H]7O[C@@H]7O[C@@H](C)[C@H](O)[C@@H](O)[C@H]7O)[C@]6(C)[C@H]5CC[C@]4(C)[C@H]3[C@@H]2CO[C@@H]2O[C@H](CO)[C@H](O)[C@H](O)[C@H]2O)[C@@H](O)[C@H]1O[C@@H]1O[C@H](C)[C@H](O)[C@H](O)[C@H]1O the Activity was “inactive”.
For C[C@@H]1O[C@@H](O[C@H]2[C@H](O[C@@H]3C[C@H](O)CC4=CC[C@H]5[C@@H]6C[C@@H]7O[C@@]8(OC[C@H](C)[C@H](O[C@@H]9O[C@H](C)[C@H](O)[C@H](O)[C@H]9O)[C@@H]8O)[C@@H](CO)[C@@H]7[C@@]6(C)CC[C@@H]5[C@]43C)O[C@H](CO)[C@@H](O)[C@@H]2O[C@@H]2OC[C@@H](O)[C@H](O)[C@H]2O)[C@H](O)[C@H](O)[C@H]1O, the Activity was “inactive”.
For CC1=CO[C@@]2(O[C@H]3C[C@H]4[C@@H]5CC=C6C[C@@H](O)C[C@@H](O[C@@H]7O[C@H](CO)[C@@H](O)[C@H](O[C@@H]8OC[C@@H](O)[C@H](O)[C@H]8O)[C@H]7O[C@@H]7O[C@@H](C)[C@H](O)[C@@H](O)[C@H]7O)[C@]6(C)[C@H]5CC[C@]4(C)[C@H]3[C@@H]2CO)[C@@H](O)[C@H]1O[C@@H]1O[C@H](C)[C@H](O)[C@H](O)[C@H]1O, the Activity was “inactive”.
With CC(C)(O)CC[C@@H](O)[C@](C)(O)[C@H]1CC[C@@]2(O)C3=CC(=O)[C@@H]4C[C@@H](O)[C@@H](O)C[C@]4(C)[C@H]3CC[C@]12C the Activity was “inactive”.
In the case of CC(C)(O)C(O)CC[C@](C)(O)[C@H]1CC[C@@]2(O)C3=CC(=O)[C@@H]4C[C@@H](O)[C@@H](O)C[C@]4(C)[C@H]3CC[C@]12C (some centres not stated), the Activity is reported as “inactive”.
